One data set addresses Toll-like receptor 2 (Mus musculus, UniProt Q9QUN7). Nature of the data set: Antagonist activity at TLR2 in mouse RAW264.7 cells assessed as PAM3CSK4-induced NO production measured after 24 hrs by Griess assay. The class given is cell-based. Put shortly: (§1)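 RAW 264.7 cells in DMEM/10% FBS/pen-strep, 80,000 per well, preincubated 24 h at 37 °C, 5% CO2. Nonadherent cells removed, medium changed to plain DMEM. Cells co-treated with compound and 200 ng/mL Pam3CSK4 for 24 h. Nitrite in supernatant measured by modified Griess reagent (sulfanilic acid/phosphoric acid, then naphthylethylenediamine), read at OD560. Triplicate.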

Data set [1] deals with Toll-like receptor 2 (Mus musculus) (UniProt Q9QUN7). Nature of the data set: Antagonist activity at TLR2 in mouse RAW264.7 cells assessed as PAM3CSK4-induced NO production at 150 uM measured after 24 hrs by Griess assay. The class given is cell-based. Put shortly:
as §1
In general terms: Griess reagent forms a coloured azo dye with nitrite.

Data set [2] deals with Toll-like receptor 2 (Homo sapiens) (UniProt O60603). Nature of the data set: Inhibition of TLR2 in human HEK-Blue hTLR2 cells assessed as suppression of PAM3CSK4-induced SEAP signaling at 25 uM after 24 hrs by quanti-blue assay relative to control. The class given is cell-based. Summed up: (§2)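 HEK-Blue hTLR2 cells (human TLR2, CD14 and NF-κB/AP-1-driven SEAP reporter), 4×10^4 per well, grown 24 h in DMEM/10% FBS. Changed to plain DMEM with compound (0–100 µM) plus 20 ng/ml Pam3CSK4 (TLR1/2) or 20 ng/ml Pam2CSK4 (TLR2/6) for 24 h. Supernatant SEAP read with QUANTI-Blue at 37 °C, OD620 after 15–30 min. Mean ± SD of three independent experiments.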
Sequence of Toll-like receptor 2 (Homo sapiens) (O60603 whole entry): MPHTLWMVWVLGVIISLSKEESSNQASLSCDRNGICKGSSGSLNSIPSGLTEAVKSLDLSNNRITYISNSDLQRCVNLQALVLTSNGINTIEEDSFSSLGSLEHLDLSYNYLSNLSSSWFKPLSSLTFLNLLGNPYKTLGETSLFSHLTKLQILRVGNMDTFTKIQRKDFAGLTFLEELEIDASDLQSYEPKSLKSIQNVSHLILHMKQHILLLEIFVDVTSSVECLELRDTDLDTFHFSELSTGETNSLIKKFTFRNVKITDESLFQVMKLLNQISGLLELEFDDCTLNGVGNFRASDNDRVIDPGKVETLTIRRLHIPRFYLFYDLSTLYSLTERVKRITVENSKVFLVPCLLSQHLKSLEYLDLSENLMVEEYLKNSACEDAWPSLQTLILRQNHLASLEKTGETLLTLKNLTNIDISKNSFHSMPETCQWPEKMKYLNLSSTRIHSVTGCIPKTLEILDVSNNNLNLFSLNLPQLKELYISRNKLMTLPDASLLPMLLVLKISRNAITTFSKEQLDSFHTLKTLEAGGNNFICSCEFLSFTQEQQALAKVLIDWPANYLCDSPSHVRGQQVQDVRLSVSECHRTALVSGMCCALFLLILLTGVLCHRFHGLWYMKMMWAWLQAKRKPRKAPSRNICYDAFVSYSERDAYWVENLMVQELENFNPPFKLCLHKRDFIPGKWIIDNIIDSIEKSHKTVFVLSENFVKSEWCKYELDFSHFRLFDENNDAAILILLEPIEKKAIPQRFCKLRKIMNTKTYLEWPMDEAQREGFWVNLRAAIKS

For data set [3] the target is unchanged. Description: Inhibition of TLR2 in human PBMC cells assessed as PAM2CSK4-induced TLR2/Myd88 heterodimerization formation by immunoprecipitation assay. The class given is cell-based. Put shortly:
(§3)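 Human PBMC, 10^6 cells/mL, given vehicle, Pam3CSK4 (50 ng/mL) or Pam2CSK4 (50 ng/mL) with compound for 24 h. Lysates incubated with anti-TLR2 overnight at 4 °C, then protein A agarose for 4 h. Beads washed three times and boiled in SDS buffer. Immunoprecipitates blotted for TLR1, TLR2, TLR6 and MyD88.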

Data set [4] has the same target. Description: Inhibition of TLR2 in human HEK-Blue hTLR2 cells assessed as suppression of PAM3CSK4-induced SEAP signaling after 24 hrs by quanti-blue assay. The class given is cell-based. Put shortly:
as §2

Data set [5] shares this target. Description: Inhibition of TLR2 in human PBMC cells assessed as decrease in PAM3CSK4 induced TNF-alpha expression at 12.5 uM measured after 24 hrs by ELISA relative to control. The class given is cell-based. Summed up: (§4)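 RAW 264.7 cells or human PBMC, 1×10^6 per well in DMEM/10% FBS/pen-strep, treated with compound plus 50 ng/ml Pam3CSK4 for 24 h at 37 °C. Supernatants frozen at −80 °C. TNF-α measured by sandwich ELISA against recombinant standards, triplicate samples. Mean ± SD, three independent experiments.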

The next data set has as its system RAW264.7. Nature of the data set: Cytotoxicity against mouse RAW264.7 cells assessed as effect on cell viability at 6.25 to 100 uM cotreated with PAM3CSK4 measured after 24 hrs by MTT assay. To be noted: raw264.7, 24 h. The class given is cell-based. Summed up:
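RAW 264.7 cells, 80,000 per well, grown 24 h in DMEM/10% FBS/pen-strep. Medium then switched to plain DMEM containing compound plus Pam3CSK4 (final 200 ng/ml) for 24 h. MTT (5 mg/ml stock in PBS) added for 4 h, formazan dissolved in DMSO, absorbance read at 450 nm.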
A general note: Tetrazolium assays rely on reduction of a dye to a coloured formazan, in cell work by metabolically active cells.

The target in data set [6] is Toll-like receptor 1/2 (Homo sapiens) (UniProt O60603+Q15399). Nature of the data set: Inhibition of PAM3CSK4-induced TLR1/2 activation in human HEK-Blue hTLR2 cells. The class given is cell-based. Summed up:
as §2

The target of data set [7] is Toll-like receptor 4 (Homo sapiens) (UniProt O00206). Nature of the data set: Inhibition of LPS-induced TLR4 activation in human HEK-Blue hTLR4 cells. The class given is cell-based. Put shortly:
(§5)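 HEK-Blue hTLR4 or hTLR3 reporter cells, 4×10^4 per well, grown 24 h, then switched to plain DMEM with compound (0–50 µM). Stimulant was 20 ng/ml LPS for hTLR4 and 20 µg/ml Poly:IC for hTLR3, for 24 h. Supernatant SEAP measured by QUANTI-Blue at OD620. Vehicle as negative control. Three independent experiments.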

The target of data set [8] is Toll-like receptor 2 (Homo sapiens) (UniProt O60603). Nature of the data set: Inhibition of TLR2 in human PBMC cells assessed as PAM3CSK4-induced TLR2/Myd88 heterodimerization formation by immunoprecipitation assay. The class given is cell-based. Summed up: as §3
Data set [9] shares this target. Nature of the data set: Inhibition of TLR2 in human PBMC cells assessed as PAM2CSK4-induced TLR2/6 heterodimerization formation by immunoprecipitation assay. The class given is cell-based. Put shortly: as §3
Data set [10] has the same target. Description: Inhibition of TLR2 in human THP1 assessed as decrease in PAM3CSK4 induced TNF-alpha expression measured after 4 hrs by ELISA. In general terms: In an ELISA, binding on a coated surface is turned into a signal by an enzyme label.
The target in the next data set is TLR2/TLR6 (Homo sapiens) (UniProt O60603+Q9Y2C9). Description: Inhibition of PAM2CSK4-induced TLR2/6 activation in human HEK-Blue hTLR2 cells. The class given is cell-based. Summed up: as §2
In data set [11] the target is Toll-like receptor 2 (Mus musculus) (UniProt Q9QUN7). Nature of the data set: Inhibition of TLR2 in mouse RAW264.7 cells assessed as decrease in PAM3CSK4 induced TNF-alpha expression at 25 uM measured after 24 hrs by ELISA relative to control. The class given is cell-based. Put shortly: as §4
Sequence of Toll-like receptor 2 (Mus musculus) (Q9QUN7 whole entry): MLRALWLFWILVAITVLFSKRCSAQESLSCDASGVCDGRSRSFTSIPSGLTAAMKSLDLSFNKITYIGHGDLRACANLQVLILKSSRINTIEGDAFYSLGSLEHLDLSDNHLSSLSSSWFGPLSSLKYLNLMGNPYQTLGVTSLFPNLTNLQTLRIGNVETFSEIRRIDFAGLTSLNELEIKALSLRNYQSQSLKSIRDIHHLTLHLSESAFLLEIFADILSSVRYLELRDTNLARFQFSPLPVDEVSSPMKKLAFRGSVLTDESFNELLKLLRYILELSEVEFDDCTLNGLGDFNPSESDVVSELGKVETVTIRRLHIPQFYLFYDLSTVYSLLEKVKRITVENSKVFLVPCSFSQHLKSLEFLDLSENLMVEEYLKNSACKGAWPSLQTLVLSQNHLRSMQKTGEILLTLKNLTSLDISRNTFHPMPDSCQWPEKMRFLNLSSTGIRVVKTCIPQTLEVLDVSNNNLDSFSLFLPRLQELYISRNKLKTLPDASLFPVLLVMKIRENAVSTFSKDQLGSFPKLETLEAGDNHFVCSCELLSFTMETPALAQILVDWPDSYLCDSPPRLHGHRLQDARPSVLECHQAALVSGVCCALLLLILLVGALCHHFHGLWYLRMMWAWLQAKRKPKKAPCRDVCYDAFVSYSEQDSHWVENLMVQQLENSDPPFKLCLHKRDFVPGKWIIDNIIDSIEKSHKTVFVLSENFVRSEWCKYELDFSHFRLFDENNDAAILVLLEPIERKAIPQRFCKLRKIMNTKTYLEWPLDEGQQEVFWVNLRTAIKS
The target is the same in data set [12]. Nature of the data set: Inhibition of TLR2 in mouse RAW264.7 cells assessed as decrease in PAM3CSK4 induced TNF-alpha expression measured after 24 hrs by ELISA. The class given is cell-based. Summed up: as §4
Data set [13] has as its target Toll-like receptor 2 (Homo sapiens) (UniProt O60603). Description: Inhibition of TLR2 in human PBMC cells assessed as PAM3CSK4-induced TLR1/2 heterodimerization formation by immunoprecipitation assay. The class given is cell-based. Put shortly: as §3
Data set [14] concerns the target Toll-like receptor 3 (Homo sapiens) (UniProt O15455). Nature of the data set: Inhibition of Poly:IC-induced TLR3 activation in human HEK-Blue hTLR3 cells. The class given is cell-based. Put shortly:
as §5

Data set [15] in a line: Inhibition of PAM3CSK4-induced TLR2 expression in human HEK-Blue Htlr2 cells at 12.5 uM by Western blot analysis relative to control. The class given is functional. Particulars: HEK-Blue hTLR2, read-out: INH. Summed up: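 HEK-Blue hTLR2 cells, 1.5×10^6 per well, grown 24 h, then in plain DMEM with compound and 50 ng/mL Pam3CSK4 for 24 h. Lysed in RIPA/PMSF. Equal lysate amounts run on SDS-PAGE and transferred to nitrocellulose. Blocked in 5% milk, probed overnight at 4 °C with anti-TLR2, then HRP secondary.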

Molecules are shown by their SMILES. pIC50: −log10 of the molar value. Activity calls are given as the source filed them. No cut-off for these calls is given here. Some results are limits rather than exact numbers.

Sequence of Toll-like receptor 2 (Q9QUN7 whole entry): as above
Sequence of Toll-like receptor 3 (Homo sapiens) (O15455 whole entry): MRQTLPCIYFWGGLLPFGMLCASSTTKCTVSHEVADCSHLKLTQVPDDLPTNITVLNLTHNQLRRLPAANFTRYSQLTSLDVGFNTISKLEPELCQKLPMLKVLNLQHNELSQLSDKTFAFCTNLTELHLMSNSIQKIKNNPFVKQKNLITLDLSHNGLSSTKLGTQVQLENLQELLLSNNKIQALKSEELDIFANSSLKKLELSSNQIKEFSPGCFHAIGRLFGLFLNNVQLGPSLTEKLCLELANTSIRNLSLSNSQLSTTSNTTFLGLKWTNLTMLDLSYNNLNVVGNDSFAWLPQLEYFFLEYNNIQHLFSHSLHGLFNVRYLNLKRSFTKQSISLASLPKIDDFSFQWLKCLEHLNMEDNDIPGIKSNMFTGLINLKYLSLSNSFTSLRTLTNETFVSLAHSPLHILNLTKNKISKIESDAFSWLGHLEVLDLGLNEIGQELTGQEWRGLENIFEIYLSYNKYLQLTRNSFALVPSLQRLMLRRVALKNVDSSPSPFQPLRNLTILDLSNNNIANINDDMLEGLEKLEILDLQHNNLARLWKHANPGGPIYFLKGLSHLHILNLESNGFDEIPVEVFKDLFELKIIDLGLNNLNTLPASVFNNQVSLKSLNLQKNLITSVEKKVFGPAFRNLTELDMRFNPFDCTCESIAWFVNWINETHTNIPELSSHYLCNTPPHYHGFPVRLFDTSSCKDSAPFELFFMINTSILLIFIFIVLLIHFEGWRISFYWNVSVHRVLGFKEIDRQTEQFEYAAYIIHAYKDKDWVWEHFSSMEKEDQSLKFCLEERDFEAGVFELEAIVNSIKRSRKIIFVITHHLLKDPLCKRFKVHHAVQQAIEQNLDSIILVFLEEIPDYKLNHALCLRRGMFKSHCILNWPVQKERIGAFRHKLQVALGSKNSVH
Sequence of Toll-like receptor 4 (Homo sapiens) (O00206 whole entry): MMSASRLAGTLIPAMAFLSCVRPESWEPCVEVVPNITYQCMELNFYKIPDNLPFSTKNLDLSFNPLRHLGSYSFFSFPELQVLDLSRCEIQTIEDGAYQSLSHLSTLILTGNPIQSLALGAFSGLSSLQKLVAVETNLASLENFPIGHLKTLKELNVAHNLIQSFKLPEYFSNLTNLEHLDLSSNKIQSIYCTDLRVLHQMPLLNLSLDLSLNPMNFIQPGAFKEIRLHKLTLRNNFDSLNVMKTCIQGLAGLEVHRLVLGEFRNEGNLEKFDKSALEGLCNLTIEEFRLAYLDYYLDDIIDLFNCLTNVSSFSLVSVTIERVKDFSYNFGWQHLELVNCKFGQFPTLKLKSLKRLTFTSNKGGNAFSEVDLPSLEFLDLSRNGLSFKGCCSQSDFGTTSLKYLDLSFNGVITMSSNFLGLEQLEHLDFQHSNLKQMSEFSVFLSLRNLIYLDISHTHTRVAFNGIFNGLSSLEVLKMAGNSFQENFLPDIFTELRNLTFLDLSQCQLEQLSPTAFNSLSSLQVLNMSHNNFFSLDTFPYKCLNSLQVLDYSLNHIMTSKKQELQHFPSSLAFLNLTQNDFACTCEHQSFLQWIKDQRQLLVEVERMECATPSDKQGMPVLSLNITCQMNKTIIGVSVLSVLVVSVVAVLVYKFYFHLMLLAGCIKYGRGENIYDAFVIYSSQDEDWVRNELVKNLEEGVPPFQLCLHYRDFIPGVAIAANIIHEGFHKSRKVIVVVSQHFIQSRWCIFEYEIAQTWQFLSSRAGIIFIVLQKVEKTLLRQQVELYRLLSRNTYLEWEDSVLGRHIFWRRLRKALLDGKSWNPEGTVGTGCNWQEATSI

The pIC50 is the negative decadic logarithm of the IC50, by convention in mol/L. As to `C#CCSC[C@H](N)C(=O)OC`, the pIC50 at Toll-like receptor 2 is 4.03.
With `C#CCSC[C@H](NC(=O)c1cc(O)c(O)c(O)c1)C(=O)OC`, the pIC50 on Toll-like receptor 2 is 4.15.
On the same count and under the same terms, the figure for `C=CCCCSC[C@H](NC(=O)c1cc(O)c(O)c(O)c1)C(=O)OC` is 4.41.
On the same count and under the same terms, next, `C#CCSC[C@H](NC(=O)c1ccc(O)cc1)C(=O)OC`: 4.26; `C=CCCSC[C@H](NC(=O)c1cc(OC)c(OC)c(OC)c1)C(=O)OC`: 4.56; `O=C(O)c1cc(O)c(O)c(O)c1` [GALLIC ACID]: 4.16.
Still for that read-out and setting: next, `C=CCCCSC[C@H](NC(=O)c1cc(O)cc(O)c1)C(=O)OC`: 4.24; `O=C(O)c1cc(O)cc(O)c1` [3,5-DIHYDROXYBENZOIC ACID]: 3.93.
With `N[C@@H](CSCc1ccc(F)cc1)C(=O)O`, the result in data set [1] was inactive.
`N[C@@H](CSCc1ccccc1)C(=O)O`: the result in data set [1] was inactive.
Regarding `C=CCCCSC[C@H](N)C(=O)O`, the outcome in data set [1] was inactive.
With `C=CCCCSC[C@H](NC(=O)c1ccc(O)cc1)C(=O)OC`, the pIC50 on Toll-like receptor 2 is 4.28.
Still for that read-out and setting: the figure for `COC(=O)[C@@H](N)CSCc1ccccc1` is 3.93; for `O=C(O)c1ccc(O)cc1` [PARABEN] it is 3.93; for `C=CCSC[C@H](NC(=O)c1ccc(O)cc1)C(=O)OC` it is 4.39.
Same read-out and setting: the figure for `COC(=O)[C@H](CSCc1ccc(F)cc1)NC(=O)c1cc(OC)c(OC)c(OC)c1` is 4.54; for `C=CCSC[C@H](NC(=O)c1cc(O)cc(O)c1)C(=O)OC` it is 4.23; for `COC(=O)[C@@H](N)CSCc1ccc(F)cc1` it is 4.00.
On the same count and under the same terms, the figure for `C=CCSC[C@H](N)C(=O)OC` is 4.26; for `C=CCCSC[C@H](N)C(=O)OC` it is 4.34; for `C#CCSC[C@H](NC(=O)c1cc(O)cc(O)c1)C(=O)OC` it is 4.38.
For the molecule `COC(=O)[C@H](CSCc1ccccc1)NC(=O)c1cc(O)cc(O)c1`, the negative-log IC50 (pIC50) on Toll-like receptor 2 is 4.30.
Same read-out and setting: next, `COC(=O)[C@H](CSCc1ccccc1)NC(=O)c1ccc(O)cc1`: 4.28; `COC(=O)[C@H](CSCc1ccc(F)cc1)NC(=O)c1cc(O)cc(O)c1`: 4.42; `C=CCCSC[C@H](NC(=O)c1cc(O)c(O)c(O)c1)C(=O)OC`: 4.24.
Turning to `COC(=O)[C@H](CSCc1ccc(F)cc1)NC(=O)c1ccc(O)cc1`, on Toll-like receptor 2, the pIC50 was 4.43.
Consider `C=CCCSC[C@H](N)C(=O)O`, for which, in data set [1], the result was inactive.
As for `C=CCCSC[C@H](NC(=O)c1cc(O)cc(O)c1)C(=O)OC`, the pIC50 on Toll-like receptor 2 was 4.45.
Same read-out and setting: the figure for `C=CCCCSC[C@H](N)C(=O)OC` is 4.50; for `C=CCCSC[C@H](NC(=O)c1ccc(O)cc1)C(=O)OC` it is 4.26.
Consider `C=CCSC[C@H](NC(=O)c1cc(OC)c(OC)c(OC)c1)C(=O)OC`, for which, at Toll-like receptor 2, the pIC50 is 4.31.
Regarding `COC(=O)[C@H](CSCc1ccc(F)cc1)NC(=O)c1cc(O)c(O)c(O)c1`, the pIC50 at Toll-like receptor 2 was 4.30.
As to `COc1cc(C(=O)O)cc(OC)c1OC` [3,4,5-TRIMETHOXYBENZOIC ACID], the pIC50 on Toll-like receptor 2 is 4.27.
Still for that read-out and setting: the figure for `COC(=O)[C@H](CSCc1ccccc1)NC(=O)c1cc(O)c(O)c(O)c1` is 4.22; for `C=CCSC[C@H](NC(=O)c1cc(O)c(O)c(O)c1)C(=O)OC` it is 4.28.
The same measure, in the same setting: next, `C#CCSC[C@H](NC(=O)c1cc(OC)c(OC)c(OC)c1)C(=O)OC`: 4.27.
Take `C=CCCCSC[C@H](NC(=O)c1cc(OC)c(OC)c(OC)c1)C(=O)OC`: the inhibition in data set [2] was 50%; in data set [4] it was “Dose-dependent effect”; in [5] it was greater than 95%; in [11], 50%; in data set [12] it was “Dose-dependent effect”. For the same molecule, the inhibition result (in data set [3]; in data set [6]; in [8]; in [9]; in [10]; on TLR2/TLR6 (Homo sapiens)) was “Active” each time. For the same molecule, the inhibition result in [13] is “Active”. Besides, in the data set with RAW264.7, the Activity entry is listed as “Non-Toxic”. In addition, the inhibition entry in data set [7] and in [14] was “inactive” each time. For the same molecule, the pIC50 on Toll-like receptor 2 was 4.65. Also, the inhibition at 12.5 µM in data set [15] was greater than 90%.
`COC(=O)[C@H](CSCc1ccccc1)NC(=O)c1cc(OC)c(OC)c(OC)c1`: on Toll-like receptor 2, the pIC50 was 4.49.
For `C#CCSC[C@H](N)C(=O)O`, the outcome in [1] was inactive.
On to `C=CCSC[C@H](N)C(=O)O`, for which the inhibition entry in [4] is “inactive”. For the same molecule, in data set [1], the result was inactive.

The values are drawn from ChEMBL document CHEMBL4396907, “Structure-activity relationship study and biological evaluation of SAC-Garlic acid conjugates as novel anti-inflammatory agents” (Eur J Med Chem, 2019).
